The text below walks through data of ChEMBL document CHEMBL3425508, “Discovery of potent hexapeptide agonists to human neuromedin u receptor 1 and identification of their serum metabolites” (ACS Med Chem Lett, 2015).

Each structure is given as a SMILES string. Calls of active or inactive are those of the source. The calls are words filed in the database; no cut-off is given here. Non-standard residues stand in square brackets, D forms with d. Residues, ends and D or L forms follow the SMILES beside them. *: point of attachment. Phe(4-F) = N[C@@H](Cc1ccc(F)cc1)C(=O)O; Acetyl(2-thienyl) = O=C(Cc1cccs1)*

For series [1], the target named is T1, Neuromedin-U receptor 1 (Homo sapiens) (UniProt Q9HB89).
T1 sequence (whole entry): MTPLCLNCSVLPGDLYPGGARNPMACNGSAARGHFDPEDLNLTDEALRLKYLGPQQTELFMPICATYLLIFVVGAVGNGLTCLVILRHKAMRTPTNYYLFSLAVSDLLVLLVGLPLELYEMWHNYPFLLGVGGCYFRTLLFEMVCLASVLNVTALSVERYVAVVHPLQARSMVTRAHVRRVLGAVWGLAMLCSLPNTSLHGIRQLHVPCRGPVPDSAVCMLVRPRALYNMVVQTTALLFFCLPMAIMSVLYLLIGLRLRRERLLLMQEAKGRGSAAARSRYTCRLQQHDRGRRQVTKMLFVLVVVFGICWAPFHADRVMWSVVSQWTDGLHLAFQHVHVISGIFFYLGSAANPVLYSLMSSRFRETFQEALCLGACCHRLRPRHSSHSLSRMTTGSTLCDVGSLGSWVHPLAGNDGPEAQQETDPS
In words: Agonist activity at human NMUR1 expressed in CHO cells assessed as intracellular calcium flux at 1 and 10 nM by Fluo-4 AM dye based fluorometric imaging method relative to 1000 nM human neuromedin U. The class given is functional, cell-based.

The target of series [2] is T2, Neuromedin-U receptor 2 (Homo sapiens, UniProt Q9GZQ4). In words: Agonist activity at human NMUR2 expressed in CHO cells assessed as intracellular calcium flux at 1 and 10 nM by Fluo-4 AM dye based fluorometric imaging method relative to 1000 nM human neuromedin U. The class given is functional, cell-based. (A change in cytosolic calcium serves as a functional read-out for many receptors and channels.)
T2 sequence (Q9GZQ4 whole entry): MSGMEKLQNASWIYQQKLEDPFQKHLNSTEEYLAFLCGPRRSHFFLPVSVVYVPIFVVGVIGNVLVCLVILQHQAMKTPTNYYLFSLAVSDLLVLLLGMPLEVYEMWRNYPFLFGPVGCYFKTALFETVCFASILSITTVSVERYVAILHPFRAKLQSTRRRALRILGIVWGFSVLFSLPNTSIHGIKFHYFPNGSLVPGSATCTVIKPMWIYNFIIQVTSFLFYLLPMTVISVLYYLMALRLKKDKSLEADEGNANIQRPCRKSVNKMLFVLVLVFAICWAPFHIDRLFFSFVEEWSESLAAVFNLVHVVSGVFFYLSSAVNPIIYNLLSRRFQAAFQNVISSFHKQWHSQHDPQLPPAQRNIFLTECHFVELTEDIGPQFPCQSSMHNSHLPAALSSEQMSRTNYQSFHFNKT

The target in the next series is T3, Neuromedin-U receptor 1 (Homo sapiens, UniProt Q9HB89).
T3 sequence (Q9HB89 whole entry): T1 sequence (whole entry)
In words: Agonist activity at human NMUR1 expressed in CHO cells assessed as intracellular calcium flux at by Fluo-4 AM dye based fluorometric imaging method. The class given is functional, cell-based. A digest of the protocol: (§1)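 Dose–response Ca2+ mobilization in CHO cells stably expressing human NMUR1 or NMUR2. Peptides run at 10^-12–10^-6 M with hNMU as reference. EC50 and intrinsic activity derived from the curves. Triplicate determinations.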

Series [3] concerns the target T1, Neuromedin-U receptor 1 (Homo sapiens). In words: Intrinsic agonist activity at human NMUR1 expressed in CHO cells assessed as intracellular calcium flux at by Fluo-4 AM dye based fluorometric imaging method. The format is functional, cell-based. The gist of the method:
as §1

In series [4] the target is T2, Neuromedin-U receptor 2. In words: Agonist activity at human NMUR2 expressed in CHO cells assessed as intracellular calcium flux at by Fluo-4 AM dye based fluorometric imaging method. The class given is functional, cell-based. A digest of the protocol:
as §1

For series [5], the target named is T2, Neuromedin-U receptor 2. In words: Intrinsic agonist activity at human NMUR2 expressed in CHO cells assessed as intracellular calcium flux at by Fluo-4 AM dye based fluorometric imaging method. The class given is functional, cell-based. The gist of the method:
as §1

Series [6] relates to Serum. In words: Drug metabolism in 25% rat serum assessed as cleavage at Phe(2)-Arg(3) site at 1 mM at 37 degC by RP-HPLC method. The class given is ADME, cell-free. As to conditions: 1000 µM. The gist of the method: (§2)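 Peptides incubated in 25% rat serum at 37 °C and sampled over time (10, 30, 60 min). Samples extracted on Sep-Pak C18 cartridges and analysed by C18 RP-HPLC with UV detection at 220 nm. Metabolites identified by mass spectrometry. Recovery of intact peptide measured at 10 or 60 min, in triplicate.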

Series [7] has as its system Serum. In words: Drug metabolism in 25% rat serum assessed as cleavage at Arg(5)-Asn(6) site at 1 mM at 37 degC by RP-HPLC method. The class given is ADME, cell-free. As to conditions: 1000 µM. The gist of the method:
as §2

In series [8] the test system is Serum. In words: Drug degradation in 25% human serum at 1 mM at 37 degC by RP-HPLC method. The class given is ADME, cell-free. As to conditions: 1000 µM, TDE = time-dependent effect.
Series [9] in a line: Drug metabolism in 25% rat serum assessed as drug recovery at 1 mM incubated for 10 mins at 37 degC by RP-HPLC method. The format is ADME, cell-free. As to conditions: read-out: Drug recovery. The gist of the method: as §2

In general, EC50 refers to the midpoint of the concentration-response curve. On to `N=C(N)NCCC[C@H](NC(=O)[C@@H]1CCCN1C(=O)[C@H](CCCNC(=N)N)NC(=O)[C@H](Cc1ccc(F)cc1)NC(=O)[C@H](Cc1c[nH]c2ccccc12)NC(=O)Cc1cccs1)C(=O)N[C@@H](CC(N)=O)C(N)=O` ({Acetyl(2-thienyl)}-W[Phe(4-F)]RPRN-NH2), for which the result (in series [1]; at Neuromedin-U receptor 2 [2]) was Active. In addition, the EC50 at Neuromedin-U receptor 1 is 0.083 nM; at Neuromedin-U receptor 2 [4] it was 2.6 nM. In addition, the Intrinsic activity in series [3] came out at 95%; on Neuromedin-U receptor 2 [5] it was 82%. The Drug metabolism result with Serum [6] and with Serum [7] was “metabolite_detected” in each case. Moreover, the Drug degradation entry with Serum [8] is “tde”. In addition, the remaining at 10 min, 1000 µM in series [9] came to 42.7%.
